This series relates to MS2 coat protein. The experiment in a line: apparent Kd, MS2 coat protein; higher = weaker binding; RNA-MaP array; FMN 200 µM where present. Put shortly:
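Green signal was scaled to red-channel RNA signal and control-cluster median Fmax, and the apparent Kd was taken as the median of filtered per-cluster binding-curve fits. The binding series used SNAP-549-labelled MS2 coat protein from 0.7 or 1.5 nM, doubling to 3 µM, on designs transcribed by stalled E. coli RNA polymerase on Illumina sequencing-chip clusters. Each series ran without and then with constant ligand in 100 mM Tris-HCl pH 7.5, 80 mM KCl, 4 mM MgCl2, BSA, DTT, yeast tRNA and Tween-20.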

Where [1] appears, read: designed as: ON switch for flavin mononucleotide, no ligand.
The mark [2] stands for this setting: ligand present: flavin mononucleotide, designed as: ON switch for flavin mononucleotide.
The mark [3] stands for this setting: designed as: OFF switch for flavin mononucleotide, no ligand.
The mark [4] stands for this setting: ligand present: flavin mononucleotide, designed as: OFF switch for flavin mononucleotide.

On to “AGCUACGUUUCGUAGCAGCUAGGUGAGGAUAUUCAAUUUUUCACAUGAGGAUCACCCAUGUAUGUGAAGAAGGCGCCUAGAAAA”, for which the “apparent Kd” value by setting is: under setting [1], 12.3 nM; under setting [2], 4.98 nM.

For “GCGCAAGCAUGAGGAUAUGUAUUAAAUAAUAAUACAGAAGGCAUGUCAAAUGACAUGAGGAUCACCCAUGUUGGCAAAAUGCGC”, the “apparent Kd” value is, setting by setting: under setting [1], 45.8 nM; under setting [2], 10.5 nM.

In the case of “CCGGGCUAGGAGAAGGGCUAGAGUGUGAUAUAUUUGCCCGCGAGCACAUGAGGAUCACCCAUGUAGCAGGAUAUCCAAGCCGGU”, the “apparent Kd” value under setting [3] worked out at 7.25 nM and the “apparent Kd” value under setting [4] worked out at 21.2 nM. In the case of “CUUUUGUGAGGAUAUCAGUAGUAGAACAAUAGUACUACUACUGAGAAGGCACAUGAGGAUCACCCAUGUUCCUC”, the “apparent Kd” value runs as follows: under setting [3], 62.5 nM; under setting [4], 455 nM.

“AGCUGUGGCCGAGGAUAUCUAUCUCAUAAAACCGAAAUAUAAUCGGACAUGAGGAUCACCCAUGUAGAGAAGGCGGUCUCAGCA”: the “apparent Kd” value by setting is: under setting [3], 27.6 nM; under setting [4], 129 nM. As to “GGGUACAUCUGAGGAUAUCAUGUAAAUACAUGAGGAUCACCCAUGUCGAUGGAGACAUCGGAGAUUGAGAAGGCCGAUGUACCG”, the “apparent Kd” value is, setting by setting: under setting [1], 263 nM; under setting [2], 14 nM.

As for “AGUUAGAUAGCGAUAUGAUCGAGAGAUCAUGUCGCUAAAUUUAGAAGGACAUGAGGAUCACCCAUGUAGGAUAUGGGAGUAGAA”, the “apparent Kd” value is, setting by setting: under setting [1], 143 nM; under setting [2], 59.3 nM. As to “CUUUAACUACAAUUACAUGAGGAUCACCCAUGUUUUGGGAUGCAGGAUAUGUGGUAUAUUAAUUAACAGAAGGGCAAUAAUUAA”, the “apparent Kd” value runs as follows: under setting [1], 40.7 nM; under setting [2], 38.9 nM. In the case of “AUUAUUAUAAAUUUGGCAAGAAUCAGAAGGCGUUACAUGAGGAUCACCCAUGUUUUGUAUAGUAACGAGGAUAUGAUAUGGAAA”, the “apparent Kd” value is 17 nM under setting [3] and 12.9 nM under setting [4].

Take “UGAAAUCAUGUAGGAUAUGCAUGGCGAAGCUACGCAGAAGGACAUGAGGAUCACCCAUGUUAUAGCUACCCAAUUCGGUGGCAA”: the “apparent Kd” value runs as follows: under setting [3], 56.3 nM; under setting [4], 152 nM.

“CCCUCACAUGAGGAUCACCCAUGUCAGGAUAUCUAGUCAGACAGUGUAGCACUGCUGAAGAGAAGGGACGUAAA”: the “apparent Kd” value was 16.9 nM under setting [3] and 19.4 nM under setting [4]. For the sequence “ACAGUUGAAGCAGGAUAUGUACAUGAGGAUCACCCAUGUUGUCUGAGCGACUGGGAGUGCUAGCUACAGAAGGGCUUUACGACC”, the “apparent Kd” value under setting [3] stood at 12.9 nM and the “apparent Kd” value under setting [4] amounted to 77 nM. On to “AGUUGUAAACAGAACAUGAGGAUCACCCAUGUGCUCUCGUGUAAGGAUAUACAUUCGUAUGGAAAGUAGAAGGUACUAAUUAUG”, for which the “apparent Kd” value was 78.4 nM under setting [1] and 78.7 nM under setting [2].

“GUUAAACAUGAGGAUCACCCAUGUAAGGAUAUGCUGCGGUCGAGAUGAAGUGAAUGCAGCAGAAGGUACAAUUG”: the “apparent Kd” value is 116 nM under setting [3] and 99.9 nM under setting [4]. In the case of “AUAUUUAUUUAGAAGGACAUGAGGAUCACCCAUGUCGCUGGGCGCGGGAAACCGUGCGCGGCCAUGUAGGAUAUAGGUAGAUAU”, the “apparent Kd” value under setting [3] is 14.4 nM and the “apparent Kd” value under setting [4] amounted to 12.4 nM. Turning to “AAAACAUACCGAGGAUAUUCAUAUAAUAAAUAAACAUGAGGAUCACCCAUGUGGCGAAAGCCUAGGGAGAAGGCGGAAUGCUAA”, the “apparent Kd” value came to 149 nM under setting [1] and 31.8 nM under setting [2].

For the sequence “UCUGCCGCCGUGAGGAUAUGCCCGCGCGCCCGCGGGCAGAAGGCACAUGAGGAUCACCCAUGUCCCGCGGUUUU”, the “apparent Kd” value under setting [3] came to 16.3 nM and the “apparent Kd” value under setting [4] stood at 37.3 nM. Take “AUCAGCUCGUCAGGAUAUACGUCACUGCGUCAGCAGUGUUGUAAGAUCACAUGAGGAUCACCCAUGUAGAAGGGACGAGCUGAU”: the “apparent Kd” value under setting [3] came to 5.91 nM and the “apparent Kd” value under setting [4] amounted to 10.2 nM. For “GUCAGCUCGUGAGGAUAUACAACACUGCUUCGGCAGUGUAUUAAGAUCACAUGAGGAUCACCCAUGUAGAAGGCACGAACUGAU”, in that order: 12.9 nM and 212 nM. On to “GGCGGGCGGGAGGAUAUUCGGGCUGUUUGGCUUGGAGAAGGCUCGACAUGAGGAUCACCCAUGUUUGGGUCGCC”, for which the “apparent Kd” value under setting [3] amounted to 16.2 nM and the “apparent Kd” value under setting [4] is 27 nM. Turning to “UUUUAACAUGAGGAUCACCCAUGUGAGGAUAUCGAAAUUUAUAUUAAUAUUAUUUAAACGAGAAGGCACAUUUU”, the “apparent Kd” value runs as follows: under setting [3], 65.2 nM; under setting [4], 87 nM. “UACAGCCGCAUCCCAUCGCUGGAAGAGGAUAUACAUCAUCGCGCACUCACAUGAGGAUCACCCAUGUAGAAGGCUUCCUGGCGG”: the “apparent Kd” value runs as follows: under setting [3], 7.94 nM; under setting [4], 25.4 nM. As for “UUUUUACUUGCAGGAUAUGGAGACAUGAGGAUCACCCAUGUAUGAUAAGCUAAAUUAUGCUGUGGCCAGAAGGGUAUUAUUCUU”, the “apparent Kd” value was 63.2 nM under setting [1] and 57.4 nM under setting [2]. Take “AAACCACAUGAGGAUCACCCAUGUGAGGAUAUGAUACUAUGUACUUCGGUACAUAGUAUCAGAAGGCAUAUGAA”: the “apparent Kd” value runs as follows: under setting [3], 24.6 nM; under setting [4], 25.1 nM. Turning to “AUUUAUGGCCAGAAGGACAUGAGGAUCACCCAUGUAGGAUAUGGACGAUUUUGCUCGGCGGUUUUUUUAGGAAGCACCGGUGGU”, the “apparent Kd” value by setting is: under setting [1], 12.4 nM; under setting [2], 7.14 nM. Take “GGGCUCGGAGGAUAUACAUGAGGAUCACCCAUGUAGGGCUCGGGUAUUCUCGGGCUCUGUAGAAGGUCGGGCUC”: the “apparent Kd” value under setting [3] is 20.3 nM and the “apparent Kd” value under setting [4] was 23.3 nM. The matching figures for “AGCUGUGGCCGAGGAUAUACAUUCCUAAUCCAUUGCAAAUAGCGAUGGACAUGAGGAUCACCCAUGUAGAAGGCGGUCUCAGCA”: 561 nM and 163 nM. For “AUUGUAUAGGAAGGAUAUAGAAUAUUAUUUUAACAUGAGGAUCACCCAUGUAACCUUAUGUGUAGCUAGAAGGUCCAUUUAUUA”, in that order: 99.6 nM and 150 nM. On to “GAAUUCGCAUGAGGAUAUGCUCCCGUUUCGGGAGCAGAAGGCAUGUCAUAAGACAUGAGGAUCACCCAUGUAGUUAAGAUUGAA”, for which the “apparent Kd” value is, setting by setting: under setting [1], 196 nM; under setting [2], 11.3 nM.

“AAAUAGUUACAGAAGGGCAUUUAUAAUUAUCAUUACUCUUACUAUGUUUGCAGGAUAUGUUUAACAUGAGGAUCACCCAUGUAC”: the “apparent Kd” value runs as follows: under setting [1], 20.4 nM; under setting [2], 14.1 nM.

As for “AAGGUGAGAGGAUAUACAUGAGGAUCACCCAUGUGCCGGCCCUCCACAUAUGCCUUGUGUAGAAGGCUCCCGAA”, the “apparent Kd” value came to 14.5 nM under setting [3] and 14.9 nM under setting [4]. Regarding “GCCGAACAUGAGGAUCACCCAUGUCUGGGUAAUUAAGGAUAUGGGAAGGCUUUGCCGUGGCCAGAAGGUGGUUAUC”, the “apparent Kd” value was 171 nM under setting [1] and 108 nM under setting [2].

As to “AAAAAACAUGAGGAUCACCCAUGUGAGGAUAUCCAAAAGUCAAAGAAAAAGACGAAAAGGAGAAGGCACAAAAA”, the “apparent Kd” value under setting [3] is 72.8 nM and the “apparent Kd” value under setting [4] was found to be 84.8 nM.

“UCAUGUUAGCAGGAUAUGCUAUUUAUUUUUUAUGCAGAAGGGCUUACAUGAGGAUCACCCAUGUGUUAGGUUUU”: the “apparent Kd” value under setting [3] worked out at 41.8 nM and the “apparent Kd” value under setting [4] was 21.1 nM. With “AAACAUGUCCGAGGAUAUCUGGAAACUUUUUCAAGAGAAGGCGGACAUGAGGAUCACCCAUGUCUCUCCUCAUCAAAUCCAAGU”, the “apparent Kd” value is, setting by setting: under setting [3], 7.94 nM; under setting [4], 50.3 nM. As to “GGGUACAUCGGAGGAUAUCAUGUAAAUACAUGAGGAUCACCCAUGUCGAUGGUGACAUCGGAGAUUGAGAAGGCCGAUGUACCG”, the “apparent Kd” value stood at 245 nM under setting [1] and 9.37 nM under setting [2]. On to “AACUGACAUGAGGAUCACCCAUGUCAGGAUAUGACUUCAAAAUAAAAAUAAAAUGAUGUCAGAAGGGACAUGGA”, for which the “apparent Kd” value reads like this: under setting [3], 22.6 nM; under setting [4], 36.1 nM. The matching figures for “GUCAUGUCAGGAUAUGCUUAUGAUGAGUGCUCAGACAUGAUGCAGAAGGGACAUGAGGAUCACCCAUGUACUGA”: 22.4 nM and 26.8 nM.

“UAUGGUUAAGUCAGGAUAUGCUCAUAGAGGUCUGUGCAGAAGGGACAUGAGGAUCACCCAUGUAUGGUAGUGUU”: the “apparent Kd” value runs as follows: under setting [3], 194 nM; under setting [4], 240 nM. “UUACUAUAACAGAAGGGUAGAUAGUAUAUAAAUGCAGGAUAUGUUACAUGAGGAUCACCCAUGUUUCACCCACAUGAGGAUCAC”: the “apparent Kd” value was found to be 28.5 nM under setting [3] and 40.7 nM under setting [4]. Consider “CUUUUGUGAGGAUAUUCGUAGUAGGGUCAUGGUACUAUUACGGAGAAGGCACAUGAGGAUCACCCAUGUUCCUU”, for which the “apparent Kd” value under setting [3] turned out to be 15.4 nM and the “apparent Kd” value under setting [4] came to 45.1 nM. The matching figures for “ACAUGCGGAUGAGGAUAUUCAUCCAUGAGGAUAGAAGAAGGCAUACAUGAGGAUCACCCAUGUAUACACAUGAGGAUCCCUUAU”: 59 nM and 137 nM. Consider “AACCGCGACCGGCCUGGCACGCCGAGAAGGGUACGUGACCUGCUUUACAUGAGGAUCACCCAUGUACAGGAUAUCGGAUAGCCG”, for which the “apparent Kd” value under setting [4] was 7.28 nM. Turning to “GUUCGGGCAGGAUAUACAUGAGGAUCACCCAUGUGUGUCCAUACGCGUGAGUCCUCGUGUAGAAGGGUUUGGGC”, the “apparent Kd” value worked out at 23.2 nM under setting [3] and 17.4 nM under setting [4].

In the case of “GCCGGGUGGGUAGGAUAUGGCUAUGUCUCAUUGCUAGAAGGACCAACUGCUACAUGAGGAUCACCCAUGUCGUAGUGCACCCGG”, the “apparent Kd” value worked out at 138 nM under setting [1] and 28.9 nM under setting [2]. The matching figures for “CUAAUGAGUGCGAGCUGACACAUGAGGAUCACCCAUGUAACACAGGAUAUCUGUCAAGGCGUGAAAGAGAAGGGUGGUCGGAAA”: 142 nM and 263 nM. As to “UGCACCAACGAGAAGGCACAGAUCCAGCUCUUGACAUGAGGAUCACCCAUGUGAGGAUAUCGUAGGUGCGAUUUGGGACAAUCU”, the “apparent Kd” value runs as follows: under setting [3], 11 nM; under setting [4], 91.8 nM. Take “GGAUGACAAAGUCAUCCUAUUCGAACAUGAGGAUCACCCAUGUAGGAUAUGCAACUCAAAGAGUUGCAGAAGGACAUGUGCCUU”: the “apparent Kd” value runs as follows: under setting [3], 30.9 nM; under setting [4], 153 nM.

By apparent Kd is commonly meant a dissociation constant that holds for the conditions of the assay.

(Values after the EternaBench riboswitch data.)
